Results on 38 variants are retold here after the RNAGym collection of RNA variant scans (doi:10.1126/science.aae0568).

B1: tRNA (parent)
chain: GUUCCGUUGGCGUAAUGGUAACGCGUCUCCCUCCUAAGGAGAAGACUGCGGGUUCGAGUCCCGUACGGAACG

Fewer inactive variants are shown than the library holds. A value given as a limit tells only on which side of the number the result lay.

The variants in the data set derive from B1. Kind of data set: yeast fitness relative to wild type (ratio to wild type); higher = fitter; tRNA-Arg(CCU), competitive growth, 37 C, YPD. A digest of the protocol: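 Amplicons of the tRNA-Arg(CCU) gene were sequenced, 100-nucleotide paired-end, from the start population and from each end population of a pooled yeast competition. The competition, in six parallel replicates, lasted 24 hours in YPD at 37°C. Fitness relative to wild type was calculated from changes in genotype frequencies. Genotypes had to have ≥ 100 starting reads, and estimates < 0.5 were set to 0.5.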
Consider GUUCCGUUGGCGUAAUGGUAACGCGUCUCCAUCCUAAGGAGAAGACUGCGGGUUCGAGUCCCGUACGGAUCG, for which the yeast fitness was 0.927.
Then GUUCCGUUGGCGUAAUGGUAACGCGUCUCCAUCCUAAGGAGAAGACUGCGGGUUCGAGUCCCGUACGGAGCG, with 0.811.
Then GUUCCGUUGGCGUAAUGGUAACGCGUCUCCAUCCUAAGGAGAAGACUGCGGGUUCGAGUCCCGUACGGACCG, with 0.783; and GUUCCGUUGGCGUAAUGGUAACGCGUCUCCAUCCUAAGAAGACGACUGCGGGAUCGAGUCCCGUAAGGAACG, with no more than 0.5.
Then GUUCCGUUGGCGUAAUGGUAACGCGUCUCCAUCCUAAGGAGAUGACUGCGGGUUCGAGUCCCGUACGGAACG, with 0.94; and GUUCCGUUGGCGUAAUGGUAACGCGUCUCCAUCCUAAGGAGAGGACUGCGGGUUCGAGUCCCGUACGGAACG, with 0.897; and GUUCCGUUGGCGUAAUGGUAACGCGUCUCCAUCGUAAGGAGGAGUCUGCGGGUUCGAGUCCCGUACGGAACG, with no more than 0.5.
On to GUUCCGUUGGCGUAAUGGUAACGCGUCUCCAUCGUAAGGAGACGACCGCGGGUUCGAGUCUCGUACGGAACG, for which the yeast fitness is no more than 0.5.
Then GUUCCGUUGGCGUAAUGGUAACGCGUCUCCAUCCUAAGGAGAAGACUGCGGGUUCGAGUCCCGUGCGGAACG, with 0.732; and GUUCCGUUGGCGUAAUGGUAACGCGUCUCCAUCCUAAGGAGAAGACUGCGGGUUCGAGUCCCGUCCGGAACG, with 0.89; and GUUCCGUUGGCGUAAUGGUAACGCGUCUCCAUGCUAAGGAGCAGACUACGGGUACGAGUCCCGUACGGCACG, with no more than 0.5.
On to GUUCCGUUGGCGUAAUGGUAACGCGUCUCCAUCCUAAGGAGAAGACUGCGGGUUCGAGUCCGGUACGCAACG, for which the yeast fitness was no more than 0.5.
With GUUCCGUUGGCGUAAUGGUAACGCGUCUCCAUCGUAAGGAGAAGUCUGCGGGUUCGAGUCCCGUACGGAACG the figure was 0.591; with GUUCCGUUGGCGUAAUGGUAACGCGUCUCCAUCCUAAGGAGAAGACUGCGGGUUCGAGUCGCAUACGGAACG, no more than 0.5.
With GUUCCGUUGGCGUAAUGGUAACGCGUCUCCAUCCUAAGAAGAAGACUGCGGGUUCGAGUCCCGUACGGAACG the figure was 0.777.
GUUCCGUUGGCGUAAUGGUAACGCGUCUCCAUCCUAAGGAGAAGACUGCGGGUUCGAGUCGCGUACGGAACG: the yeast fitness stood at 0.812.
Regarding GUUCCGUUGGCGUAAUGGUAACGCGUCUCCAUCCUAAGGAGAAGACUGCGGGUUCGAGUCUCGUACGGAACG, the yeast fitness is 0.845.
Regarding GUUCCGUUGGCGUAAUGGUAACGCGUCUCCAUCCUAAGGAGAAGACUGCGGGUUCGAGUCACGUACGGAACG, the yeast fitness was no more than 0.5.
Take GUUCCGUUGGCGUAAUGGUAACGCGUCUCCAUCCUAAGGAGAAGGCUGCGGAUUAGAGUCCCGUACGGAACG: the yeast fitness is no more than 0.5.
Consider GUUCCGUUGGCGUAAUGGUAACGCGUCUCCAUCCUAAGGAGAAGACUGCCGGUUCGAGUCCCGUACGGAGCG, for which the yeast fitness was no more than 0.5.
Consider GUUCCGUUGGCGUAAUGGUAACGCGUCUCCAUCCUAAGGAGAAGACUGCGGGUUUGAGUCCCGUACGGAACG, for which the yeast fitness stood at 0.863.
With GUUCCGUUGGCGUAAUGGUAACGCGUCUCCAUCCUAAGGAGAAGACUGCGGGUUAGAGUCCCGUACGGAACG the figure was 0.666; with GUUCCGUUGGCGUAAUGGUAACGCGUCUCCAUCAUACGGAGAAGACUGCGGGUUCGAGUCCCGUACGGAACG, 0.6.
Then GUUCCGUUGGCGUAAUGGUAACGCGUCUCCAUCCUAAGGAGAAGACUGCGGGUUCGAGUCCCGUACGGUACG, with 0.856; and GUUCCGUUGGCGUAAUGGUAACGCGUCUCCAUCCUAAGGAGAAGACUGCGGGUUCGAGUCCCGUACGGCACG, with 0.949.
Then GUUCCGUUGGCGUAAUGGUAACGCGUCUCCAUCCUAAGGAGAAGACUGCGGGUUCGAGUCCCGUCCUGAACG, with no more than 0.5; and GUUCCGUUGGCGUAAUGGUAACGCGUCUCCAUCCUAAGGAGAACACUGCGGGUUCGAGUCCCGUGCGGAACG, with 0.553; and GUUCCGUUGGCGUAAUGGUAACGCGUCUCCAUCCUAAGGAGAAGACUGCGGGUUCGAGUCCGGUACGGAACG, with 0.651.
For the variant GUUCCGUUGGCGUAAUGGUAACGCGUCUCCAUCCUAAGGAGAAGACUGCGGGUUCGAGUCCUGUACGGAACG, the yeast fitness came out at 0.944.
Then GUUCCGUUGGCGUAAUGGUAACGCGUCUCCAUGCUAAGGAGCAGACUACGGGUACGAGUCCCGUAAGGAACG, with no more than 0.5.
With GUUCCGUUGGCGUAAUGGUAACGCGUCUCCAUCCUAAGGAGACGACUGCGGGUUCGAGUCCUGUACGGAACG the figure was 0.998; with GUUCCGUUGGCGUAAUGGUAACGCGUCUCCAUCCUAAGGAGCAGACUGCGGGUUCGAGUCCCGUACGGAACG, 0.963; with GUUCCGUUGGCGUAAUGGUAACGCGUCUCCAUCCUAAGGAGAAGACUGCGGGUUAGAGUCCCGUACAGAACG, no more than 0.5.
With GUUCCGUUGGCGUAAUGGUAACGCGUCUCCAUCCUAAGAAGAAGAUUGCGGGUUCGAGUCCCGUACGGAACG the figure was no more than 0.5; with GUUCCGUUGGCGUAAUGGUAACGCGUCUCCAUCCUAAGGAGAAGACUACGGGUUCGAGUCCCGUACGGCACG, 0.678; with GUUCCGUUGGCGUAAUGGUAACGCGUCUCCAUCCUAAGGAGAAAACUGCGGGUUCGCGUCCCGUACGCAACG, 0.753.
As for GUUCCGUUGGCGUAAUGGUAACGCGUCUCCAUCCUAAGGAGAAGACUGCGGGUUCGAGUCGCGUACGCAACG, the yeast fitness is no more than 0.5.
Then GUUCCGUUGGCGUAAUGGUAACGCGUCUCCAUCCUAAGGAGAAGACUGCGGCUUCGAGUCCCGUACGGAACG, with no more than 0.5.
